Laboratory results from ChEMBL document CHEMBL1143241, “Development of potent, allosteric dual Akt1 and Akt2 inhibitors with improved physical properties and cell activity” (Bioorg Med Chem Lett, 2008).
Values after ≈ are worked out from the molar mass of the structure shown.

Experiments:
[1] = Solubility at pH 7.4 in 98% saline; type: physicochemical
[2] = Inhibition of PKC
Outline: (§1)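 In vitro enzyme inhibition assay following a previously reported protocol. Each IC50 is the average of at least three determinations.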

[3] = biological target: T1, RAC-gamma serine/threonine-protein kinase (Homo sapiens, UniProt Q9Y243); experiment: Inhibition of Akt3 by cell-based IPKA assay
T1 sequence (Q9Y243 whole entry): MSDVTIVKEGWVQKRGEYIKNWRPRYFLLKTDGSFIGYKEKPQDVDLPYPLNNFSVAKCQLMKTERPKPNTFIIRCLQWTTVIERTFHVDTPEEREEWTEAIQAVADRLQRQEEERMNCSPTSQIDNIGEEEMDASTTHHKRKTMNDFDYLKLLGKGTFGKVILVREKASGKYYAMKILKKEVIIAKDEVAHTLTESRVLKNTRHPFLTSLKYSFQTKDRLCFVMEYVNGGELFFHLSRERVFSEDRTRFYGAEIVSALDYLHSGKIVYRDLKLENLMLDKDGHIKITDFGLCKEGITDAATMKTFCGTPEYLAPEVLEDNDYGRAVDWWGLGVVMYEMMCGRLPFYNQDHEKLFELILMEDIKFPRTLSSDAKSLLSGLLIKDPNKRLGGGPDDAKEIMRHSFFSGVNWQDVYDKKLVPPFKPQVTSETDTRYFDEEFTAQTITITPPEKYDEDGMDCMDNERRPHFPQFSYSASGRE

[4] = biological target: T2, RAC-beta serine/threonine-protein kinase (Homo sapiens, UniProt P31751); experiment: Inhibition of Akt2; outline: as §1
T2 sequence (P31751 whole entry): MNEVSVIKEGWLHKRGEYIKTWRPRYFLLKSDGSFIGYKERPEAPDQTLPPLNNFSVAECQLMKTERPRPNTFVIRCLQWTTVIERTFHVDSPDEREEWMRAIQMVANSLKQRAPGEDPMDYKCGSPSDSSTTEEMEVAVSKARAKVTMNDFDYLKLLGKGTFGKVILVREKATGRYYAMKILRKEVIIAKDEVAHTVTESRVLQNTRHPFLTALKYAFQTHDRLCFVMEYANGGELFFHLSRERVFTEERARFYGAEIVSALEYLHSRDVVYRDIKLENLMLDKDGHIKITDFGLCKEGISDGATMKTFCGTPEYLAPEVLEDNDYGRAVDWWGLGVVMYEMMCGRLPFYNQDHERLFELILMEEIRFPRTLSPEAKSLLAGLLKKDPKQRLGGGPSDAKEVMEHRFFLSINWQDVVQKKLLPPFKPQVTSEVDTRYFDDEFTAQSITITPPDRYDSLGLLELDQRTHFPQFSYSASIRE

[5] = Inhibition of PKA; outline: as §1
[6] = biological target: T1, RAC-gamma serine/threonine-protein kinase; experiment: Inhibition of Akt3
[7] = biological target: T2, RAC-beta serine/threonine-protein kinase; experiment: Inhibition of Akt2 by cell-based IPKA assay
[8] = biological target: T3, Serine/threonine-protein kinase Sgk1 (Homo sapiens, UniProt O00141); experiment: Inhibition of SGK; outline: as §1
T3 sequence (O00141 whole entry): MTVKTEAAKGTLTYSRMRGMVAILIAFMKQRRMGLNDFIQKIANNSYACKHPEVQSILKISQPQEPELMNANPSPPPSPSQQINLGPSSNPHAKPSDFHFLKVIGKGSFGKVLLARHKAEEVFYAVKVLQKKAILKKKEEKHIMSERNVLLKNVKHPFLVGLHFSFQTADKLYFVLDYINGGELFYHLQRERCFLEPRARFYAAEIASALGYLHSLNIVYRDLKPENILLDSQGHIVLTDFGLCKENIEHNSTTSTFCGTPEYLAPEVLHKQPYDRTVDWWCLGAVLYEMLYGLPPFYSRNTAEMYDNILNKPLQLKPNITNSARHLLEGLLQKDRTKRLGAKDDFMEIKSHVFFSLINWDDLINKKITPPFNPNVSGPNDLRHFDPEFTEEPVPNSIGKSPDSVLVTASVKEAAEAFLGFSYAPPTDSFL

[9] = biological target: T4, RAC-alpha serine/threonine-protein kinase (Homo sapiens, UniProt P31749); experiment: Inhibition of Akt1 by cell-based IPKA assay
T4 sequence (P31749 whole entry): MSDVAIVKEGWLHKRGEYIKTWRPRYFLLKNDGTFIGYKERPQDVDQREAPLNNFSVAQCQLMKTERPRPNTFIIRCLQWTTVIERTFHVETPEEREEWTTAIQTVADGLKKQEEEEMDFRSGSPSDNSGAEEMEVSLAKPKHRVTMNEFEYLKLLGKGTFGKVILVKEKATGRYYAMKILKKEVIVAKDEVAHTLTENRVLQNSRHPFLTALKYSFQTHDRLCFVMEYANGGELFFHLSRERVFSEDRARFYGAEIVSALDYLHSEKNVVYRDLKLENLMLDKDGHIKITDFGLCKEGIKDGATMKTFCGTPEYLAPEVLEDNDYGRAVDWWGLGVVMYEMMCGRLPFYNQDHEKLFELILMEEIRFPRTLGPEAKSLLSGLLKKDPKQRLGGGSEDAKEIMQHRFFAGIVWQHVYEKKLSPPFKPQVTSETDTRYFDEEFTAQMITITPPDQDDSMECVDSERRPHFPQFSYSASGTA

[10] = biological target: T4, RAC-alpha serine/threonine-protein kinase; experiment: Inhibition of Akt1; outline: as §1

| SMILES | solubility [1] | IC50 [2] | IC50 [3] | IC50 [4] | IC50 [5] | IC50 [6] | IC50 [7] | IC50 [8] | IC50 [9] | IC50 [10] |
| --- | --- | --- | --- | --- | --- | --- | --- | --- | --- | --- |
| O=c1[nH]c2ccccc2n1C1CCN(Cc2ccc(-c3nc4ccc(-c5nnn[nH]5)cc4nc3-c3ccccc3)cc2)CC1 | 18 mg/mL (≈ 31.1 mM) | – | – | – | – | – | – | – | – | – |
| O=C(O)c1ccc2nc(-c3ccccc3)c(-c3ccc(CN4CCC(n5c(=O)[nH]c6ccccc65)CC4)cc3)nc2c1 | 18 mg/mL (≈ 32.4 mM) | – | – | – | – | – | – | – | – | – |
| O=C(O)c1ccc2nc(-c3ccc(CN4CCC(n5c(=O)[nH]c6ccccc65)CC4)cc3)c(-c3ccccc3)nc2c1 | 18 mg/mL (≈ 32.4 mM) | – | – | – | – | – | – | – | – | – |
| CCN(CC)CCNC(=O)c1ccc2nc(-c3ccc(CN4CCC(n5c(=O)[nH]c6ccccc65)CC4)cc3)c(-c3ccccc3)nc2c1 | 18 mg/mL (≈ 27.5 mM) | > 50 µM | 8 µM | 359 nM | > 50 µM | 7.4 µM | 617 nM | > 50 µM | 368 nM | 458 nM |
| O=c1[nH]c2ccccc2n1C1CCN(Cc2ccc(-c3nc4cc(-c5nnn[nH]5)ccc4nc3-c3ccccc3)cc2)CC1 | 18 mg/mL (≈ 31.1 mM) | – | – | – | – | – | – | – | – | – |
| CCN(CC)CCNC(=O)c1ccc2nc(-c3ccccc3)c(-c3ccc(CN4CCC(n5c(=O)[nH]c6ccccc65)CC4)cc3)nc2c1 | 18 mg/mL (≈ 27.5 mM) | > 50 µM | > 10 µM | 212 nM | > 50 µM | 7.2 µM | 276 nM | > 50 µM | 253 nM | 138 nM |
